High-throughput results deposited in PubChem BioAssay by several laboratories.
TbMetRS inhib: blocks T. brucei methionyl-tRNA synthetase activity. purified T. brucei MetRS, ATP depletion, Kinase-Glo luminescence. inhibition, % at 11.9 µM. 360,000 compounds, 0.4% hits. AID 624268;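 active = inhibition above a per-plate cutoff of the control wells' mean inhibition plus 3 SD, cut at about 5.5% in these data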;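 also: 0% = DMSO wells median and 100% = median of wells with control inhibitor compound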
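Material: T. brucei methionyl-tRNA synthetase, purified; reagent: substrates ATP, L-methionine and bulk Escherichia coli tRNA; dosing: 11.9 µM single point; timing: 15 min plus 2 h at 25 °C; detection: luminescence of leftover ATP; evaluation: % inhibition; control set: DMSO-only wells as low control; replicates: singlicate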
AHR act: activators of human aryl hydrocarbon receptor; P35869; AHR-responsive luciferase reporter cells, luminescence; activation, % at 5 µM; 320,000 compounds, 2.5% hits; AID 2796; in the data active = activation above about 47%;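 also: 0% = vehicle wells and 100% = reference agonist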
Target sequence (P35869 whole entry, looked up): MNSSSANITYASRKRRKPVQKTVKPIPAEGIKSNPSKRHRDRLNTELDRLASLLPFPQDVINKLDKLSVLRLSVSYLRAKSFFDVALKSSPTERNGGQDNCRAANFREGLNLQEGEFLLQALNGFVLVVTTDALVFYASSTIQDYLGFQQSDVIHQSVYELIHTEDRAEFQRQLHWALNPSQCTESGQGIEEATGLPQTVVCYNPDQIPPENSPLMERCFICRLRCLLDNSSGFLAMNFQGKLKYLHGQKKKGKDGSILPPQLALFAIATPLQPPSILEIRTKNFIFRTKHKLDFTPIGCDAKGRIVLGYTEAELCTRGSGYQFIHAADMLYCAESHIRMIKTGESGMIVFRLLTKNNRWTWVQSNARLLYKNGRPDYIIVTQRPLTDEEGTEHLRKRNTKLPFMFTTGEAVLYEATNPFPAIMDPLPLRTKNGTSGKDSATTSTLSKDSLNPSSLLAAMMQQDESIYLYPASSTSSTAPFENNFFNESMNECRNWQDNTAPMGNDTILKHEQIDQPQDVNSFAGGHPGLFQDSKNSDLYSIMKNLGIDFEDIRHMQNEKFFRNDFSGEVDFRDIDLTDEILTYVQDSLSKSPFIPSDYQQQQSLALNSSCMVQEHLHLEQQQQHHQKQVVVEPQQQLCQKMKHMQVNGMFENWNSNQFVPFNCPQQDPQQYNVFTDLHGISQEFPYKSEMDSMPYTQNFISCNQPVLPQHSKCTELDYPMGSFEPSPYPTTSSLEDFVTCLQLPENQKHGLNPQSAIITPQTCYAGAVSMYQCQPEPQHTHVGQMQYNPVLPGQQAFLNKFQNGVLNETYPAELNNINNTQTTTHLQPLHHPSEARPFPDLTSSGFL
H9c2 TAG inh: triacylglycerol accumulation inhibition; inhibition, % at 12.5 µM; H9c2 cells, Nile Red lipid (TAG) fluorescence; cells loaded with 200 µM oleic acid; 230,000 compounds, 0.66% hits; AID 651582;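 active = pattern-corrected inhibition of lipid staining of at least 50% with the nuclear-stain viability signal not falling by more than 50%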;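 also: 0% = DMSO wells and 100% = triacsin C control wells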
Efflux pump inh: blocks antifungal efflux pumps in multiplex yeast assay; inhibition, % at 10 µM; S. cerevisiae Candida pump triplex, Nile Red efflux; 330,000 compounds, 0.44% hits; AID 485275;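 active = plate passing quality check with inhibition over a set limit, or well fluorescence over plate mean plus 4 SD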;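 also: Nile Red retained in pooled yeast measured as flow cytometry median fluorescence; 0% = buffer negative control and 100% = Enniatin B positive control; higher means more Nile Red kept so more efflux inhibition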
SMARCA2 activ: activators of SMARCA2 function; activation, % at 9.1 µM; MG213 cells, MMTV-luciferase reporter, dexamethasone, overnight; 370,000 compounds, 1% hits; in the data active = activation above about 7.8%;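 also: 0% = vehicle wells and 100% = reference activator wells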
TbMetRS confirm: Trypanosoma brucei MetRS inhibition confirmed; shares compounds with TbMetRS inhib; inhibition, % at 11.9 µM; 1,400 compounds, 93% hits; AID 624412; T. brucei MetRS enzyme, luminescence (ATP depletion); in the data active = inhibition above about 7%
Jurkat cytotox: kills Jurkat cells in T. brucei MetRS counterscreen; shares compounds with TbMetRS inhib; Jurkat cells viability, ATP luminescence; inhibition, % at 8.3 µM; 1,400 compounds, 12% hits; AID 624413; in the data active = inhibition above about 15%;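 also: 0% = vehicle and 100% = reference inhibitor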
Tb MetRS inh FP: T. brucei MetRS inhibition, orthogonal assay; shares compounds with TbMetRS inhib; purified T. brucei MetRS, fluorescence polarization; inhibition, % at 11.9 µM; 1,400 compounds, 44% hits; in the data active = inhibition above about 17%;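 also: 0% = vehicle wells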
Starred values were filed as active, the others as inactive; nt = no result shown. An excerpt weighted towards active compounds, which were near 4.1% of everything screened.

SMILES	TbMetRS inhib	AHR act	H9c2 TAG inh	Efflux pump inh	SMARCA2 activ	TbMetRS confirm	Jurkat cytotox	Tb MetRS inh FP
Cc1c(NS(=O)(=O)c2cccc(C(=O)NCc3cccc(Cl)c3)c2)c(=O)n(-c2ccccc2)n1C	18*	nt	-3	nt	2	43*	6	27*
Cc1ccc(S(=O)(=O)Nn2c(O)c(C=C3N=c4ccccc4=N3)sc2=S)cc1	78*	7	-1	0	-2	93*	-7	57*
N=c1sccn1CC(=O)NCCc1ccc(Cl)cc1Cl	16*	1	12	0	-3	42*	-5	10
CN1OC[C@@H]2CN[C@H](c3ccc(-n4ccnc4)cc3)C[C@@H]21	nt	nt	nt	nt	0	nt	nt	nt
COc1ccc(-c2cc(C(=O)N=Nc3c(O)[nH]c4ccccc34)[nH]n2)cc1	nt	nt	nt	nt	-2	nt	nt	nt
CCN1CCN(Cc2c(O)ccc3c(=O)c(-c4ccccc4OC)coc23)CC1	-1	-1	nt	0	1	nt	nt	nt
C=CCn1c(SCc2cccc(C(F)(F)F)c2)nnc1-c1ccc(OC)cc1	nt	nt	nt	nt	-6	nt	nt	nt
O=C(Nc1ccc2c(c1)OCO2)N1CCOCC1	0	44	nt	0	0	nt	nt	nt
Cc1cccc(NC(=O)CCCSc2nc3ccccc3[nH]2)c1	17*	27	6	0	0	18*	7	6
CCCCC1OC(CCc2ccccc2)CC2=C1C(=O)OC(C)(C)O2 (stereo not drawn)	nt	nt	nt	nt	-4	nt	nt	nt
COc1ccccc1Cc1c(-c2ccc(Cl)cc2)nc2ccc(C)cn12	nt	nt	nt	nt	3	nt	nt	nt
COC(=O)C1=C(C)N(C)C(=NCc2ccc3c(c2)OCO3)NC1c1ccccc1 (stereo not drawn)	nt	nt	nt	nt	-1	nt	nt	nt
O=C(N/N=C/c1ccc(-c2ccc(S(=O)(=O)Nc3ncccn3)cc2)o1)c1cc2ccccc2cc1O	6.8*	2	nt	0	-4	30*	-4	27*
CCOC(=O)c1cccc(NC(=O)Cn2c(CC(=O)NC)nc3ccccc32)c1	79*	-3	nt	0	-3	88*	5	71*
Cc1ccc(NC(=O)Cn2c(=O)c(C)nc3ccccc32)cc1	-1	3	-9	0	0	nt	nt	nt
COc1ccc(S(=O)(=O)N2CCCC(C(=O)NCC3CCCO3)C2)cc1C (stereo not drawn)	0	-1	8	0	-3	nt	nt	nt
COc1ccc(NC(=O)CC2C(=O)N(C)C(=S)N2CCc2ccccc2F)cc1 (stereo not drawn)	35*	22	3	0	-3	46*	1	20*
Cc1cc(C)cc(N(CC(=O)Nc2ccc(Br)cc2)S(=O)(=O)c2c(C)[nH]c(=O)[nH]c2=O)c1	49*	1	nt	0	-1	76*	-1	45*
COC(=O)c1sc(-c2ccc(Cl)cc2)cc1NC(=O)CSCC(=O)O	20*	0	13	0	6	33*	-7	24*
CCc1cccc(NC(=O)CCCSc2nc3ccccc3[nH]2)c1	26*	7	nt	0	3	44*	6	17*
CN(C)c1cccc(/C=C2\CC3(OC(=O)C4CCCC4)CCCN2C3)c1 (stereo not drawn)	nt	nt	nt	nt	-2	nt	nt	nt
O=C(Cc1cccs1)NCc1cc(Cl)cc(Cl)c1	56*	4	nt	0	3	73*	-2	44*
COc1cccc(CNc2ncnc3cc(Cl)ccc23)c1	12*	nt	-25	nt	-7	20*	14	5
O=C(Cn1cc(C(F)(F)F)ccc1=O)N1CCCc2ccccc21	0	-1	-32	0	-3	nt	nt	nt
CCOc1ccccc1NC(=O)C(=O)/C=C(\O)c1cc(OC)ccc1OC	0	4	11	0	-3	nt	nt	nt
SMILES	TbMetRS inhib	AHR act	H9c2 TAG inh	Efflux pump inh	SMARCA2 activ	TbMetRS confirm	Jurkat cytotox	Tb MetRS inh FP
Nc1ccc(C#Cc2ccc3c(=O)c4ccccc4oc3c2)cc1	-1	27	-10	0	3	nt	nt	nt
C[C@H](CO)N1C[C@H](C)[C@@H](CN(C)C(=O)Nc2ccc(C(F)(F)F)cc2)Oc2c(NC(=O)Nc3ccc(C(F)(F)F)cc3)cccc2C1=O	0	2	19	0	-2	nt	nt	nt
c1nc2nc3c(c(N4CCCC4)n2n1)CCCC3	nt	nt	nt	nt	-6	nt	nt	nt
COc1ccc(N2CCN(C(=O)CCCSc3nc4ccccc4[nH]3)CC2)cc1	6.6*	10	-3	0	-4	20*	4	7
Cc1cccc(NC(=O)Cn2c(/C=C/c3ccccc3)nc3ccccc32)c1	10*	15	nt	0	1	19*	0	10
Cc1nc2ccccc2n(CC(=O)Nc2cc(Cl)cc(Cl)c2)c1=O	5.8*	0	8	0	-1	11*	-4	7
O=C(Nn1c(O)c(C=C2N=c3ccccc3=N2)sc1=S)c1ccc(Cl)cc1	6.4*	22	nt	0	-2	21*	6	30*
CCN(CC)S(=O)(=O)c1cc(C(=O)N(C)CC(=O)Nc2ccc(Cl)cc2)ccc1Cl	43*	13	nt	0	-1	57*	1	24*
O=C(CSc1n[nH]c(-c2ccc(Br)cc2)n1)NC1CCCC1	12*	16	-16	0	-5	41*	1	14
O=C(COc1ccccc1F)NCCc1ccc2c(c1)OCCO2	1	0	-3	0	-2	nt	nt	nt
COc1cccc(C(=O)NC2CC3CCCC(C2)N3CC(=O)Nc2ccccc2C(F)(F)F)c1 (stereo not drawn)	-1	1	nt	0	-7	nt	nt	nt
C[C@]12Cc3ccccc3C1CC1=N[C@@H](c3ccccn3)O[C@@]13C[C@@H]2C(=O)N3C1CCN(Cc2ccccc2)CC1 (stereo partly drawn)	nt	nt	nt	nt	3	nt	nt	nt
CCN1C(=O)C(CC(=O)Nc2ccc(OC)cc2)N(CCc2ccccc2F)C1=S (stereo not drawn)	33*	7	-10	0	-2	34*	18*	21*
COc1ccc(S[C@]2(C(=O)N3CCN(c4ncccn4)CC3)CC(=O)N(c3ccsc3)[C@@H]2c2ccc(OC)cc2)cc1	nt	nt	nt	nt	1	nt	nt	nt
Cc1ccc(C(=O)Nn2c(O)c(C=C3N=c4ccccc4=N3)sc2=S)cc1	7.5*	10	nt	0	-2	14*	7	18*
CCc1c(-c2ccccc2)ncn1CCc1ccccc1OC	nt	nt	nt	nt	-1	nt	nt	nt
Cc1cc(C)cc(NC(=O)CCCSc2nc3ccccc3[nH]2)c1	11*	25	-1	0	-1	22*	-4	10
CC(=O)Cc1nsc(Nc2ccc(Cl)cc2)n1	10.0*	25	-1	0	5	4	2	5
S=C(NCc1cccs1)Nc1cc(Cl)cc(Cl)c1	23*	0	-6	0	-4	31*	4	20*
CC(C)(C)c1ccc(C(=O)OC/C(O)=C(\C#N)c2nc3ccccc3s2)cc1	0	21	nt	0	-2	nt	nt	nt
